NR2E3 ag-1: activates human NR2E3 receptor | Q9Y5X4 | AID 602229 | CHO-S Gal4-NCOR/VP16-NR2E3 two-hybrid, luciferase | 360,000 tested, 0.35% active | inhibition of corepressor binding, % at 3.98 µM;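 active = inhibition above the mean of all tested compounds plus 3 SD, cut at about 70% in these data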;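 note: 0% = DMSO with NR2E3 transfected cells and 100% = cells lacking NR2E3 construct; higher means lower luciferase signal from less NR2E3 corepressor binding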
Target sequence (Q9Y5X4 whole entry, looked up, the tested form may be a part): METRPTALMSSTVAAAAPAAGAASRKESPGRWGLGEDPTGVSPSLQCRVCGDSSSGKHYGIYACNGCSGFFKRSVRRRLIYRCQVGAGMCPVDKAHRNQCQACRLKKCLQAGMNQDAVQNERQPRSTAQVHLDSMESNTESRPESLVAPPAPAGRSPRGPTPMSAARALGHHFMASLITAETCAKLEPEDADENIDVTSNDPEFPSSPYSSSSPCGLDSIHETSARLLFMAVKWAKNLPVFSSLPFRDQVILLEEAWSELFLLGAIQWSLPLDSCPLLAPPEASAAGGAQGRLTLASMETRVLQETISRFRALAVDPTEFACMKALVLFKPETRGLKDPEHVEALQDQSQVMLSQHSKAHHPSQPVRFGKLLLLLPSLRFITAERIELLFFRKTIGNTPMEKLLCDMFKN
GalR3 antag: blocks the human galanin receptor 3. O60755. HEK293 GalR3-CNG cAMP membrane potential fluorescence; galR3 body fused to GalR1 C-terminus. inhibition, % at 3 µM. 360,000 tested, 0.44% active;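 active = inhibition above the screen-wide average plus 3 SD, cut at about 13% in these data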;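 note: forskolin and galanin both at EC90 stimulate the cells; cAMP rise reported by CNG channel membrane potential dye signal; 0% = forskolin plus galanin with DMSO and 100% = forskolin alone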
COUP-TFII inh: blocks human COUP-TFII nuclear receptor | HEK293T NGFI-A luciferase reporter, luminescence | 370,000 tested, 0.7% active | P24468 | inhibition, % at 8.6 µM;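 active = inhibition above a per-plate cutoff, mean inhibition of test wells between control levels plus 3 SD, cut at about 38% in these data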;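 note: cells cotransfected with COUP-TFII expression vector driving the NGFI-A reporter; 0% = median of COUP-TF2 test wells and 100% = reporter-only cells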
SMARCA2 activ: increases SMARCA2 function in MMTV reporter cells | activation, % at 9.1 µM | MG213 cells, MMTV-luciferase reporter, dexamethasone, overnight | 370,000 tested, 1% active | AID 652017; in the data active = activation above about 7.8%;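 note: 0% = vehicle wells and 100% = reference activator wells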
NR2E3 ag-2: activates human photoreceptor nuclear receptor NR2E3; Q9Y5X4; GST-NR2E3/biotin-RetCOR TR-FRET, 1536-well; inhibition of corepressor binding, % at 4.78 µM; 320,000 tested, 0.12% active;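 active = percent inhibition above the cutoff of mean plus 3 SD of all tested compounds, set per screening campaign, cut at about 20% in these data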;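 note: 0% = DMSO wells and 100% = biotin wells as full block of FRET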
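System: GST-NR2E3 and biotin-RetCOR proteins; probe or stimulus: 7 nM biotin-RetCOR; doses: compound at 4.8 µM, single dose; schedule: Compound–protein incubation for 5 h at 4 °C; detection: time-resolved FRET; read-out: percent inhibition; controls: biotin wells as high control, 0.6% DMSO wells as low control; format: 1536-well plates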
NR2E3 ag conf: confirmation of human NR2E3 agonists | AID 624378 | shares compounds with NR2E3 ag-1 | 2,300 tested, 51% active | inhibition, % at 3.98 µM | CHO-S mammalian two-hybrid NR2E3-NCOR, luciferase luminescence;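 active = average inhibition above a cutoff equal to the mean inhibition of all tested compounds plus one SD, cut at about 70% in these data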;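 note: 0% = DMSO in NR2E3 cells and 100% = DMSO in cells lacking NR2E3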
VP16 counter: reduces GAL4-VP16 reporter signal in NR2E3 counterscreen; shares compounds with NR2E3 ag-1; CHO-S GAL4-VP16 luciferase reporter, luminescence; inhibition, % at 3.98 µM; 2,300 tested, 29% active; AID 624379;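 active = mean inhibition above a cutoff equal to the average over all tested compounds plus one standard deviation, cut at about 70% in these data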;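 note: luciferase from a UAS reporter driven by GAL4-VP16 transactivation; 0% = DMSO with VP16-transfected cells and 100% = DMSO with cells lacking VP16; higher means less reporter light so more repression of VP16 activity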
* = called active by the depositor; . = no result shown. Sampled rows, rich in hits. Any-hit rate of the full collection: about 2.2%.

SMILES | NR2E3 ag-1 | GalR3 antag | COUP-TFII inh | SMARCA2 activ | NR2E3 ag-2 | NR2E3 ag conf | VP16 counter
N/C(=N\OC(=O)c1ccc(Cl)c(Cl)c1)c1cccnc1 | -21.4 | -4.7 | -27.2 | -1.2 | -1.1 | . | .
COc1ccccc1CNc1nc(NCc2ccc(C)cc2C)c2sccc2n1 | 55.3 | . | . | . | . | 65.2 | 61.3
COC(=O)[C@H](Cc1ccccc1)NC(=O)[C@H]1C[C@@]2(N3CCCC3)c3ccccc3N(C(=O)OC(C)(C)C)[C@H]2N1C(=O)OC(C)(C)C | . | . | -5.3 | 0.7 | . | . | .
Cc1c[nH]c2cccc(-c3ccc(Cl)cc3Cl)c12 | . | . | -40.8 | 2.7 | . | . | .
O=C(COC(=O)c1cc([N+](=O)[O-])ccc1N1CCOCC1)Nc1ccc(Cl)cn1 | 78.3* | -3.5 | -10.2 | -0.7 | -1.1 | 82.1* | 27.6
O=C(NCc1cccnc1)/C(=C\c1ccc(-c2ccc(Cl)c(Cl)c2)o1)S(=O)(=O)c1ccccc1 | 91.6* | 5.6 | 16.8 | -0.4 | 0.9 | 98.9* | 35.5
O=C(c1ccco1)N1CCC(Oc2cccnc2)CC1 | . | . | 15.4 | -1.3 | . | . | .
O=S(=O)(NCc1ccncc1)c1ccc(F)c(F)c1 | 31.0 | -8.7 | 32.3 | -0.2 | . | . | .
COc1cc(C(=O)Nc2nnc(Cc3ccccc3)s2)cc(OC)c1OC | 0.9 | -10.4 | 4.0 | -2.3 | . | . | .
O=C(NC(=S)Nc1ccc(F)cc1)c1ccc2c(c1)OCCO2 | -96.5 | -4.7 | -43.9 | 3.8 | -2.1 | . | .
Cc1c(CCCN)c2ccccc2n1Cc1ccccc1 | 49.8 | -5.9 | -1.4 | 1.6 | 1.6 | -4.2 | 4.1
CCOC(=O)c1c(C)[nH]c(C(=O)C(C)OC(=O)c2cccc(OCc3c(C)noc3C)c2)c1C (centres undefined) | 76.4* | 0.5 | 12.5 | -2.6 | -2.5 | 83.1* | 64.4
COc1ccccc1CNc1nc(NCc2ccccc2F)c2sccc2n1 | 81.7* | . | . | . | . | 94.1* | 76.3*
CCOC(=O)[C@]12CCCCC/C=C\1N(Cc1ccc(OC)cc1)C(=O)[C@H]2CC(=O)NCCCOC | . | . | 4.2 | 2.2 | . | . | .
COc1ccccc1CNC(=O)N1CCN(Cc2nc3ccccc3c(=O)[nH]2)CC1 | . | . | 5.7 | -1.2 | . | . | .
COc1cccc(NS(=O)(=O)c2ccc3c(c2)CCN3C(C)=O)c1 | 67.1 | -12.7 | 36.5 | -3.0 | -1.1 | 61.8 | 59.4
Cc1cc(Nc2cccc(F)c2)nc(NCc2ccccc2)n1 | 83.4* | -6.9 | 33.4 | -4.2 | -0.7 | 91.7* | 66.5
CC(=O)N1CCc2cc(S(=O)(=O)N3CCc4ccccc43)ccc21 | 73.7* | -4.9 | 19.9 | -3.7 | 1.7 | 51.0 | 46.9
O=S1(=O)c2ccc(N3CC[C@H](O)C3)cc2OCCCN1C1CC1 | . | . | -2.0 | -0.8 | . | . | .
CCCCNc1cc(C)nc(NCc2ccccc2)n1 | 82.6* | . | . | . | -1.9 | 94.1* | 83.7*
COC(=O)c1cc(CSc2nnc(NC3CCCCC3)s2)oc1C | 57.5 | -6.9 | 20.1 | -4.5 | 0.8 | 60.2 | 57.6
CCSc1cnn(-c2ccccc2)c(=O)c1Cl | 9.6 | -4.9 | -10.7 | -2.7 | 0.2 | . | .
COc1ccc(/C=C2\SC(=S)N(CCCC(=O)Nc3ccc(O)cc3)C2=O)cc1 | 72.6* | -3.4 | 20.5 | -9.7 | 4.2 | 3.1 | 61.5
CCOc1ccc(S(=O)(=O)N2CCC(C(=O)N3CCN(c4ccccc4F)CC3)CC2)cc1C | 47.8 | 1.7 | 15.6 | -2.7 | -2.4 | 6.3 | 43.7
O=C(O)CC1(CC(=O)Nc2cc(C(F)(F)F)cc(C(F)(F)F)c2)CCCCC1 | 57.9 | -2.8 | -8.3 | -7.7 | -0.6 | 88.2* | 45.1
SMILES | NR2E3 ag-1 | GalR3 antag | COUP-TFII inh | SMARCA2 activ | NR2E3 ag-2 | NR2E3 ag conf | VP16 counter
Cc1ccccc1C(=O)N1CCN(C(=O)C(=O)c2cccc(C(F)(F)F)c2)CC1 | . | -5.3 | -5.4 | -1.3 | . | . | .
CC1Cc2ccccc2N1C(=O)CSc1nnc2n1C(C)(C)Cc1ccccc1-2 (centres undefined) | -19.8 | -4.7 | 8.9 | -2.1 | 2.3 | . | .
CC(=O)Nc1ccc(NC(=O)c2ccccc2F)cc1 | -28.1 | -1.9 | -19.4 | 4.4 | -3.9 | . | .
COC(/C(=N/O)c1ccc(Cl)cc1)c1ccccc1 (centres undefined) | 58.8 | -12.5 | 4.1 | -2.8 | 3.3 | 83.3* | 58.1
Nn1c(SCc2ccc([N+](=O)[O-])cc2)nnc1-c1n[nH]c2c1CCC2 | . | . | -1.8 | 0.9 | . | . | .
Cc1ccc(-c2nc(C#N)c(NCC3CCCO3)o2)cc1 (centres undefined) | -70.5 | -0.6 | -37.7 | 1.5 | 1.5 | . | .
CC1CCCCC1C(=O)N1CCC(Oc2cccnc2)CC1 (centres undefined) | . | . | 25.8 | 2.1 | . | . | .

From PubChem
